This passage reports IC50, Activity and inhibition results from ChEMBL document CHEMBL1143713, “Antimitotic activities of 2-phenylindole-3-carbaldehydes in human breast cancer cells” (Bioorg Med Chem, 2007).

Activity calls are given as the source filed them. The calls are words filed in the database; no cut-off is given here.

In assay [1] the test system is MDA-MB-231. In words: Antiproliferative activity against human MDA-MB-231 cells after 4 days. It counts as functional, cell-based. The conditions noted are these: MDA-MB-231, 96 h.
The subject of another assay is MCF7. Briefly: Antiproliferative activity against human MCF7 cells after 5 days. It is filed as functional, cell-based. To be noted: MCF7, 120 h.
The test system of assay [2] is MDA-MB-231. Briefly: Cell cycle arrest in MDA-MB-231 cells by accumulation at G2/M phase after 24 hrs by flow cytometry. It counts as functional, cell-based. To be noted: Homo sapiens. In outline: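 MDA-MB 231 cells at 70–80% confluence exposed 24 h to compounds diluted from DMF stocks (0.1% DMF final), various concentrations, vincristine reference. Cells trypsinized, fixed in 70% ethanol, DNA-extracted, stained with propidium iodide ≥30 min at room temperature. 8000–15,000 events per sample by flow cytometry; sub-G1, G0/G1, S, G2/M fractions. Representative of two experiments.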
A general note: A flow cytometer gives signals particle by particle.

The test system of assay [3] is U-87MG ATCC. In words: Effect on cell morphology in human U87 cells assessed as disruption of microtubule network and loss of function at 10 nM after 3 hrs. It counts as functional, cell-based. In outline:
(§1)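 U-87 MG glioma cells at 75% confluence treated 3 h at 37 °C; vehicle ethanol. Fixed in 4% paraformaldehyde, permeabilized with 1% Triton X-100. Chromatin stained with SYTOX Green; microtubules with mouse anti-α-tubulin and Cy5 goat anti-mouse antibody (1:200). Imaged by confocal laser scanning microscopy.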

Another assay deals with Tubulin. Briefly: Inhibition of tubulin polymerization by microplate assay. It is filed as protein-complex assay, Homo sapiens. A digest of the protocol: (§2)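 Commercial microplate tubulin kit in G-PEM buffer with 5% glycerol. Compounds from DMSO stocks, diluted 1:10 in G-PEM, added to wells prewarmed to 37 °C. Cold tubulin added; absorbance at 355 nm read every minute over about 28–30 min at 37 °C after shift from 2 °C. Solvent controls; colchicine and docetaxel as references.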

Assay [4] in a line: Inhibition of temperature-induced tubulin polymerization of calf brain. Also on record: species or system Bos taurus. A digest of the protocol:
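Tubulin from fresh calf brain cortex, purified by temperature-dependent polymerization/depolymerization cycles and checked by PAGE, in PEMG buffer. Supernatant mixed with compound in DMSO at varying concentrations, preincubated 15 min at 37 °C, chilled, then 25 mM GTP solution added. Temperature switched from 2 to 37 °C in cuvettes; turbidity at 350 nm over 20 min. Mean of two controls = 100%; IC50 from three independent experiments.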

In another assay the target is Tubulin (Homo sapiens) (UniProt P68371+Q9H4B7+P0DPH7+P68366+Q13509+Q71U36+P04350+Q3ZCM7+P07437+P68363+Q9BQE3+Q6PEY2+Q13885+Q9BVA1+Q9BUF5). Briefly: Inhibition of tubulin polymerization at 5 uM by microplate assay. It counts as protein-complex assay. A digest of the protocol: as §2
Assay [5] relates to U-87MG ATCC. In words: Effect on cell morphology in human U87 cells assessed as condensation of microtubule around the nucleus and loss of function at 50 nM after 3 hrs. It is filed as functional, cell-based. A digest of the protocol:
as §1

In general, IC50 refers to the point on the concentration scale where inhibition reaches its midpoint. Read a low IC50 as greater potency. For `COc1ccc2c(C=O)c(-c3ccc(OC)c(O)c3)[nH]c2c1`, the IC50 in the assay with MDA-MB-231 [1] was 800 nM; with MCF7, 1650 nM.

Regarding `CC[C@]1(O)C[C@H]2CN(CCc3c([nH]c4ccccc34)[C@@](C(=O)OC)(c3cc4c(cc3OC)N(C=O)[C@H]3[C@@](O)(C(=O)OC)[C@H](OC(C)=O)[C@]5(CC)C=CCN6CC[C@]43[C@@H]65)C2)C1`, the outcome with MDA-MB-231 [2] and with U-87MG ATCC [3] was Active.

As for `COc1ccc(-c2[nH]c3ccc(C(C)(C)C)cc3c2C=O)cc1`, the IC50 amounted to 280 nM in the assay with MDA-MB-231 [1] and 580 nM with MCF7.

In the case of `CCCCCCc1ccc2[nH]c(-c3ccc(OC)cc3)c(C=O)c2c1`, the IC50 in the assay with MDA-MB-231 [1] amounted to 7.4 nM; in the assay with MCF7, 6 nM. Besides, the outcome in the assay with MDA-MB-231 [2] was Active.

As for `CCCCc1ccc2[nH]c(-c3ccc(OC)cc3)c(/C=N\C)c2c1`, the IC50 stood at 6 nM in the assay with MDA-MB-231 [1], 27 nM with MCF7 and 1200 nM against Tubulin. Moreover, the outcome in the assay with MDA-MB-231 [2] was Active.

`CCCCCc1ccc2[nH]c(-c3ccc(OC)cc3)c(C=O)c2c1`: the IC50 in the assay with MDA-MB-231 [1] turned out to be 5.5 nM; in the assay on MCF7, 20 nM.

Regarding `COc1ccc(-c2[nH]c3ccc(CC(C)C)cc3c2C=O)cc1`, the IC50 in the assay with MDA-MB-231 [1] stood at 72 nM; in the assay with MCF7 it was 180 nM.

Regarding `CCCCc1ccc2[nH]c(-c3ccc(OC)cc3)c(/C=N\O)c2c1`, the IC50 in the assay on MDA-MB-231 [1] was determined as 40 nM; in the assay with MCF7 it was 212 nM. The outcome in the assay with MDA-MB-231 [2] was Active.

On to `CCCCc1ccc2[nH]c(-c3ccc(C(F)(F)F)cc3)c(/C=N\O)c2c1`, for which the IC50 in the assay with MDA-MB-231 [1] was 497 nM; in the assay on MCF7, 1660 nM.

As to `COc1ccc2c(C=O)c(-c3ccc(OC)c(OC)c3)[nH]c2c1`, the IC50 in the assay on MDA-MB-231 [1] came to 270 nM; with MCF7, 20 nM.

Regarding `C/N=C\c1c(-c2ccc(OC)cc2)[nH]c2cc(OC)ccc12`, the IC50 with MDA-MB-231 [1] was determined as 34 nM; in the assay with MCF7, 220 nM; in assay [4], 1800 nM.

For `CCCCc1ccc(-c2[nH]c3ccc(CC)cc3c2C=O)cc1`, the IC50 was 300 nM in the assay on MDA-MB-231 [1] and 200 nM in the assay with MCF7.

On to `COc1ccc2c(C=O)c(-c3ccc(C)cc3)[nH]c2c1`, for which the IC50 with MDA-MB-231 [1] came out at 31 nM; in the assay on MCF7, 100 nM.

For the molecule `COc1ccc(-c2[nH]c3cc(F)ccc3c2C=O)cc1`, the IC50 came to 59 nM in the assay with MDA-MB-231 [1] and 1800 nM in assay [4].

For the molecule `CCCCc1ccc2[nH]c(-c3ccc(C(F)(F)F)cc3)c(/C=N\C)c2c1`, the IC50 in the assay on MDA-MB-231 [1] came to 32 nM; with MCF7, 140 nM.

The inhibition is the relative decrease from the control value, in per cent. Higher therefore signals strong suppression. For the molecule `CCCCc1ccc2[nH]c(-c3ccc(OC)cc3)c(C=O)c2c1`, the IC50 with MDA-MB-231 [1] was found to be 6.7 nM; in the assay on MCF7, 22 nM. The result in the assay with MDA-MB-231 [2] and with U-87MG ATCC [5] was Active. In addition, the inhibition against Tubulin (Homo sapiens) is 23%.

On to `Cc1ccc(-c2[nH]c3cc(Cl)ccc3c2C=O)cc1`, for which the figures for the IC50 with MDA-MB-231 [1] and with MCF7 were 7.8 nM and 37 nM, respectively.

As to `COc1ccc(-c2[nH]c3ccc(C)cc3c2C=O)cc1`, the IC50 in the assay with MDA-MB-231 [1] came to 86 nM; in the assay on MCF7, 140 nM. Moreover, in the assay on MDA-MB-231 [2], the result was Active.

`COc1ccc(-c2[nH]c3ccc(F)cc3c2C=O)cc1`: the IC50 with MDA-MB-231 [1] was determined as 540 nM; in the assay with MCF7, 240 nM.

As to `CCCCCCc1ccc2[nH]c(-c3ccc(C(F)(F)F)cc3)c(C=O)c2c1`, the IC50 was determined as 43 nM in the assay on MDA-MB-231 [1] and 22 nM in the assay on MCF7.

With `COc1ccc(-c2[nH]c3cc(Cl)c(C)cc3c2C=O)cc1`, the IC50 in the assay on MDA-MB-231 [1] was 26 nM; in the assay with MCF7 it was 62 nM.

For the molecule `COc1ccc(-c2[nH]c3cc(OC)ccc3c2C=O)cc1`, the IC50 was determined as 35 nM in the assay on MDA-MB-231 [1], 160 nM in the assay with MCF7 and 1500 nM in assay [4].

In the case of `COc1ccc(-c2[nH]c3ccc(C(C)C)cc3c2C=O)cc1`, the values for the IC50 with MDA-MB-231 [1] and in the assay with MCF7 were 29 nM and 97 nM, respectively.

On to `COc1cccc(-c2[nH]c3cc(OC)ccc3c2C=O)c1`, for which the IC50 in the assay with MDA-MB-231 [1] was found to be 1030 nM; with MCF7, 390 nM.

Consider `CCCCc1ccc2[nH]c(-c3ccc(C)cc3)c(C=O)c2c1`, for which the IC50 in the assay with MDA-MB-231 [1] came out at 34 nM; in the assay with MCF7, 54 nM. For the same molecule, in the assay with MDA-MB-231 [2], the result was Active.

In the case of `CCCCCc1ccc2[nH]c(-c3ccc(OC)cc3)c(/C=N\C)c2c1`, the IC50 in the assay on MDA-MB-231 [1] amounted to 6 nM; in the assay with MCF7 it was 21 nM.

`CCCCc1ccc2[nH]c(-c3ccc(F)cc3)c(C=O)c2c1`: the results for the IC50 in the assay with MDA-MB-231 [1] and with MCF7 were 350 nM and 200 nM, respectively.

With `CCCCc1ccc2[nH]c(-c3ccc(CC)cc3)c(C=O)c2c1`, the IC50 with MDA-MB-231 [1] amounted to 27 nM; in the assay with MCF7 it was 58 nM. The result in the assay with MDA-MB-231 [2] was Active.

Regarding `CCCCCc1ccc2[nH]c(-c3ccc(C(F)(F)F)cc3)c(C=O)c2c1`, the results for the IC50 with MDA-MB-231 [1] and in the assay with MCF7 were 42 nM and 67 nM, respectively.

`COc1ccc(-c2[nH]c3cc(Cl)ccc3c2C=O)cc1`: the IC50 with MDA-MB-231 [1] was found to be 27 nM; with MCF7, 65 nM.

`CCCc1ccc2[nH]c(-c3ccc(OC)cc3)c(C=O)c2c1`: the IC50 worked out at 20 nM with MDA-MB-231 [1] and 54 nM with MCF7.

As to `COc1ccc(-c2[nH]c3ccc(OC)cc3c2C=O)cc1`, the IC50 in assay [4] is 4000 nM.

Turning to `CCCCc1ccc2[nH]c(-c3ccc(C(F)(F)F)cc3)c(C=O)c2c1`, the figures for the IC50 in the assay on MDA-MB-231 [1] and in the assay on MCF7 were 33 nM and 66 nM, respectively. The result in the assay with MDA-MB-231 [2] was Active. For the same molecule, the outcome at Tubulin (Homo sapiens) was inactive.

With `Cc1ccc(-c2[nH]c3ccc(C)cc3c2C=O)cc1`, the IC50 was 48 nM in the assay on MDA-MB-231 [1] and 165 nM in the assay on MCF7.
